SMILES strings stand for the structures. Activity calls are given as the source filed them. The rule behind the calls is not given here.

In the first test the test system is HT-29. Nature of the test: Inhibition of colony formation in human HT-29 cells at 10 to 100 nM incubated for 10 days by crystal violet staining based assay. It is filed as functional, cell-based. The following applies: dose 10-100 nM, time 10.0 day. The method, boiled down:
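HT-29 clonogenic assay: cells were exposed to compounds for 10 days, then fixed and stained with crystal violet. Two independent experiments.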
As for `Cc1ncsc1-c1ccc([C@H](C)NC(=O)[C@H]2C[C@H](O)CN2C(=O)[C@@H](NC(=O)CCCCCCCCCCN(C)CCCONC(=O)c2ccc(F)c(F)c2Nc2ccc(I)cc2F)C(C)(C)C)cc1`, the inhibition entry is “inactive”.

The subject of a further test is HT-29. Nature of the test: Antiproliferative activity against human HT-29 cells incubated for 3 days by WST8 assay. Format: functional. The following applies: HT-29, 72 h, time 3 day.
In general, GI50 refers to the concentration that inhibits growth by half. As to `O=C1CCC(N2C(=O)c3ccc(NCCCCCCCNCCCONC(=O)c4ccc(F)c(F)c4Nc4ccc(I)cc4F)cc3C2=O)C(=O)N1` (stereo not given), it took 0.5 µM to inhibit growth by half (GI50). Still for that read-out and setting: the result for `Cc1ncsc1-c1ccc([C@H](C)NC(=O)[C@@H]2C[C@@H](O)CN2C(=O)[C@@H](NC(=O)CCCCCCCCCNCCCONC(=O)c2ccc(F)c(F)c2Nc2ccc(I)cc2F)C(C)(C)C)cc1` reads 0.24 µM; that for `O=C1CCC(N2C(=O)c3cccc(NCCNCCCONC(=O)c4ccc(F)c(F)c4Nc4ccc(I)cc4F)c3C2=O)C(=O)N1` (stereo not given), 0.4 µM. On the same count and under the same terms, the result for `O=C1CCC(N2C(=O)c3cccc(NCCCNCCCONC(=O)c4ccc(F)c(F)c4Nc4ccc(I)cc4F)c3C2=O)C(=O)N1` (stereo not given) reads 1.1 µM; that for `O=C1CCC(N2C(=O)c3cccc(NCCOCCOCCNCCCONC(=O)c4ccc(F)c(F)c4Nc4ccc(I)cc4F)c3C2=O)C(=O)N1` (stereo not given), 1.3 µM. The same measure, in the same setting: in the case of `O=C1CCC(N2C(=O)c3cccc(NCCOCCNCCCONC(=O)c4ccc(F)c(F)c4Nc4ccc(I)cc4F)c3C2=O)C(=O)N1` (stereo not given) it was 1.2 µM; in that of `O=C1CCC(N2C(=O)c3cccc(NCCOCCOCCOCCOCCNCCCONC(=O)c4ccc(F)c(F)c4Nc4ccc(I)cc4F)c3C2=O)C(=O)N1` (stereo not given), 0.6 µM; in that of `Cc1ncsc1-c1ccc(CNC(=O)[C@@H]2C[C@@H](O)CN2C(=O)[C@@H](NC(=O)CCNCCCONC(=O)c2ccc(F)c(F)c2Nc2ccc(I)cc2F)C(C)(C)C)cc1`, 5 µM. `Cc1ncsc1-c1ccc(CNC(=O)[C@@H]2C[C@@H](O)CN2C(=O)[C@@H](NC(=O)CCCCNCCCONC(=O)c2ccc(F)c(F)c2Nc2ccc(I)cc2F)C(C)(C)C)cc1`: the GI50 came out at 3 µM. Still for that read-out and setting: in the case of `Cc1ncsc1-c1ccc(CNC(=O)[C@@H]2C[C@@H](O)CN2C(=O)[C@@H](NC(=O)COCCNCCCONC(=O)c2ccc(F)c(F)c2Nc2ccc(I)cc2F)C(C)(C)C)cc1` it was 4 µM; in that of `Cc1ncsc1-c1ccc([C@H](C)NC(=O)[C@@H]2C[C@@H](O)CN2C(=O)[C@@H](NC(=O)CCCCCCCCCCCNCCCONC(=O)c2ccc(F)c(F)c2Nc2ccc(I)cc2F)C(C)(C)C)cc1`, 0.099 µM; in that of `O=C1CCC(N2C(=O)c3ccc(NCCCCCCNCCCONC(=O)c4ccc(F)c(F)c4Nc4ccc(I)cc4F)cc3C2=O)C(=O)N1` (stereo not given), 1.1 µM. The same measure, in the same setting: in the case of `FC(F)c1nc2ccccc2n1-c1nc(N2CCOCC2)nc(N2CCOCC2)n1` [ZSTK-474] it was 0.3 µM; in that of `O=C1CCC(N2C(=O)c3ccc(NCCCCCNCCCONC(=O)c4ccc(F)c(F)c4Nc4ccc(I)cc4F)cc3C2=O)C(=O)N1` (stereo not given), 0.5 µM; in that of `O=C1CCC(N2C(=O)c3cccc(NCCOCCOCCOCCNCCCONC(=O)c4ccc(F)c(F)c4Nc4ccc(I)cc4F)c3C2=O)C(=O)N1` (stereo not given), 0.8 µM. Same read-out and setting: in the case of `Cc1ncsc1-c1ccc(CNC(=O)[C@@H]2C[C@@H](O)CN2C(=O)[C@@H](NC(=O)COCCOCCNCCCONC(=O)c2ccc(F)c(F)c2Nc2ccc(I)cc2F)C(C)(C)C)cc1` it was 1.6 µM; in that of `Cc1ncsc1-c1ccc(CNC(=O)[C@@H]2C[C@@H](O)CN2C(=O)[C@@H](NC(=O)CCOCCNCCCONC(=O)c2ccc(F)c(F)c2Nc2ccc(I)cc2F)C(C)(C)C)cc1`, 4.8 µM. For the molecule `Cc1ncsc1-c1ccc([C@H](C)NC(=O)[C@@H]2C[C@@H](O)CN2C(=O)[C@@H](NC(=O)CCCCCCCCCNCCCCONC(=O)c2ccc(F)c(F)c2Nc2ccc(I)cc2F)C(C)(C)C)cc1`, the GI50 came to 0.055 µM.

With `Cc1ncsc1-c1ccc(CNC(=O)[C@@H]2C[C@@H](O)CN2C(=O)[C@@H](NC(=O)CCCCCCCCCNCCCONC(=O)c2ccc(F)c(F)c2Nc2ccc(I)cc2F)C(C)(C)C)cc1`, the GI50 worked out at 0.5 µM. Same read-out and setting: in the case of `O=C1CCC(N2C(=O)c3cccc(NCCCCNCCCONC(=O)c4ccc(F)c(F)c4Nc4ccc(I)cc4F)c3C2=O)C(=O)N1` (stereo not given) it was 1.9 µM; in that of `Cc1ncsc1-c1ccc(CNC(=O)[C@@H]2C[C@@H](O)CN2C(=O)[C@@H](NC(=O)COCCOCCOCCNCCCONC(=O)c2ccc(F)c(F)c2Nc2ccc(I)cc2F)C(C)(C)C)cc1`, 1.3 µM; in that of `Cc1ncsc1-c1ccc(CNC(=O)[C@@H]2C[C@@H](O)CN2C(=O)[C@@H](NC(=O)CNCCCONC(=O)c2ccc(F)c(F)c2Nc2ccc(I)cc2F)C(C)(C)C)cc1`, 1.8 µM. Same read-out and setting: in the case of `O=C1CCC(N2C(=O)c3ccc(NCCCCCCCCNCCCONC(=O)c4ccc(F)c(F)c4Nc4ccc(I)cc4F)cc3C2=O)C(=O)N1` (stereo not given) it was 0.3 µM. On the same count and under the same terms, the result for `Cc1ncsc1-c1ccc(CNC(=O)[C@@H]2C[C@@H](O)CN2C(=O)[C@@H](NC(=O)CCOCCOCCNCCCONC(=O)c2ccc(F)c(F)c2Nc2ccc(I)cc2F)C(C)(C)C)cc1` reads 1.6 µM; that for `Cc1ncsc1-c1ccc(CNC(=O)[C@@H]2C[C@@H](O)CN2C(=O)[C@@H](NC(=O)CCCCCNCCCONC(=O)c2ccc(F)c(F)c2Nc2ccc(I)cc2F)C(C)(C)C)cc1`, 2.1 µM. As to `Cc1ncsc1-c1ccc(CNC(=O)[C@@H]2C[C@@H](O)CN2C(=O)[C@@H](NC(=O)CCCCCCNCCCONC(=O)c2ccc(F)c(F)c2Nc2ccc(I)cc2F)C(C)(C)C)cc1`, the GI50 came out at 1.4 µM. The same measure, in the same setting: in the case of `Cc1ncsc1-c1ccc(CNC(=O)[C@@H]2C[C@@H](O)CN2C(=O)[C@@H](NC(=O)CCCCCCCNCCCONC(=O)c2ccc(F)c(F)c2Nc2ccc(I)cc2F)C(C)(C)C)cc1` it was 0.5 µM.

Turning to `Cc1ncsc1-c1ccc(CNC(=O)[C@@H]2C[C@@H](O)CN2C(=O)[C@@H](NC(=O)CCOCCOCCOCCOCCNCCCONC(=O)c2ccc(F)c(F)c2Nc2ccc(I)cc2F)C(C)(C)C)cc1`, the GI50 worked out at 1.7 µM. The molecule `O=C1CCC(N2C(=O)c3ccc(NCCOCCOCCNCCCONC(=O)c4ccc(F)c(F)c4Nc4ccc(I)cc4F)cc3C2=O)C(=O)N1` (stereo not given) yielded a GI50 of 1.1 µM. The same measure, in the same setting: in the case of `Cc1ncsc1-c1ccc(CNC(=O)[C@@H]2C[C@@H](O)CN2C(=O)[C@@H](NC(=O)CCOCCOCCOCCNCCCONC(=O)c2ccc(F)c(F)c2Nc2ccc(I)cc2F)C(C)(C)C)cc1` it was 3.3 µM; in that of `O=C1CCC(N2C(=O)c3cccc(NCCOCCOCCOCCOCCOCCNCCCONC(=O)c4ccc(F)c(F)c4Nc4ccc(I)cc4F)c3C2=O)C(=O)N1` (stereo not given), 0.6 µM. Still for that read-out and setting: the result for `O=C1CCC(N2C(=O)c3ccc(NCCOCCOCCOCCOCCNCCCONC(=O)c4ccc(F)c(F)c4Nc4ccc(I)cc4F)cc3C2=O)C(=O)N1` (stereo not given) reads 0.5 µM; that for `Cc1ncsc1-c1ccc([C@H](C)NC(=O)[C@@H]2C[C@@H](O)CN2C(=O)[C@@H](NC(=O)CCCCCCCCCCNCCCCONC(=O)c2ccc(F)c(F)c2Nc2ccc(I)cc2F)C(C)(C)C)cc1`, 0.043 µM.

Take `Cc1ncsc1-c1ccc(CNC(=O)[C@@H]2C[C@@H](O)CN2C(=O)[C@@H](NC(=O)CCCCCCCCCCNCCCONC(=O)c2ccc(F)c(F)c2Nc2ccc(I)cc2F)C(C)(C)C)cc1`: the GI50 turned out to be 0.4 µM. On the same count and under the same terms, the result for `O=C1CCC(N2C(=O)c3ccc(NCCCNCCCONC(=O)c4ccc(F)c(F)c4Nc4ccc(I)cc4F)cc3C2=O)C(=O)N1` (stereo not given) reads 0.5 µM; that for `O=C1CCC(N2C(=O)c3cccc(NCCCCCNCCCONC(=O)c4ccc(F)c(F)c4Nc4ccc(I)cc4F)c3C2=O)C(=O)N1` (stereo not given), 1.8 µM; that for `O=C1CCC(N2C(=O)c3cccc(NCCCCCCNCCCONC(=O)c4ccc(F)c(F)c4Nc4ccc(I)cc4F)c3C2=O)C(=O)N1` (stereo not given), 3.8 µM.

Regarding `O=C1CCC(N2C(=O)c3ccc(NCCCCNCCCONC(=O)c4ccc(F)c(F)c4Nc4ccc(I)cc4F)cc3C2=O)C(=O)N1` (stereo not given), it took 1 µM to inhibit growth by half (GI50). On the same count and under the same terms, the result for `Cc1ncsc1-c1ccc(CNC(=O)[C@@H]2C[C@@H](O)CN2C(=O)[C@@H](NC(=O)CCCCCCCCNCCCONC(=O)c2ccc(F)c(F)c2Nc2ccc(I)cc2F)C(C)(C)C)cc1` reads 0.6 µM; that for `O=C1CCC(N2C(=O)c3cccc(NCCCCCCCNCCCONC(=O)c4ccc(F)c(F)c4Nc4ccc(I)cc4F)c3C2=O)C(=O)N1` (stereo not given), 4.5 µM.

`CCCS(=O)(=O)Nc1ccc(F)c(C(=O)c2c[nH]c3ncc(-c4ccc(Cl)cc4)cc23)c1F` [VEMURAFENIB] gave a GI50 of 0.1 µM. The same measure, in the same setting: the result for `Cc1ncsc1-c1ccc(CNC(=O)[C@@H]2C[C@@H](O)CN2C(=O)[C@@H](NC(=O)CCCNCCCONC(=O)c2ccc(F)c(F)c2Nc2ccc(I)cc2F)C(C)(C)C)cc1` reads 3.1 µM. Same read-out and setting: the result for `O=C1CCC(N2C(=O)c3cccc(NCCCCCCCCNCCCONC(=O)c4ccc(F)c(F)c4Nc4ccc(I)cc4F)c3C2=O)C(=O)N1` (stereo not given) reads 3.5 µM; that for `O=C1CCC(N2C(=O)c3ccc(NCCOCCNCCCONC(=O)c4ccc(F)c(F)c4Nc4ccc(I)cc4F)cc3C2=O)C(=O)N1` (stereo not given), 1.4 µM.

Molecule `O=C1CCC(N2C(=O)c3ccc(NCCOCCOCCOCCNCCCONC(=O)c4ccc(F)c(F)c4Nc4ccc(I)cc4F)cc3C2=O)C(=O)N1` (stereo not given) yielded a GI50 of 1.5 µM.

For the next test, the system named is SU-DHL-1. Put plainly: Inhibition of ERK phosphorylation in human SU-DHL-1 cells at 0.3 to 3 uM and incubated for 24 hrs by Western blot analysis. Format: cell-based. The following applies: dose 0.3-3 µM. The gist of the method:
(§1)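 H3122 and SU-DHL-1 cells were treated with compounds, and MEK1/2, pMEK and pERK were assessed by Western blot of lysates.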
For orientation: A western blot detects proteins with antibodies after separation by electrophoresis.
On to `Cc1ncsc1-c1ccc([C@H](C)NC(=O)[C@H]2C[C@H](O)CN2C(=O)[C@@H](NC(=O)CCCCCCCCCCN(C)CCCONC(=O)c2ccc(F)c(F)c2Nc2ccc(I)cc2F)C(C)(C)C)cc1`, for which the inhibition entry is “inactive”.

In the next test the test system is NCI-H3122. Put plainly: Antiproliferative activity against human NCI-H3122 cells at 0.014 to 3.33 uM incubated for 3 days by WST8 assay. It is filed as functional, cell-based. The following applies: dose 0.014-3.33 µM, time 3.0 day. The method, boiled down:
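NCI-H3122 cells were exposed to serial compound dilutions for 3 days, with WST-8 live-cell readout. Each concentration was run in triplicate. Student's t-test per concentration versus DMSO.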
For `Cc1ncsc1-c1ccc([C@H](C)NC(=O)[C@H]2C[C@H](O)CN2C(=O)[C@@H](NC(=O)CCCCCCCCCCN(C)CCCONC(=O)c2ccc(F)c(F)c2Nc2ccc(I)cc2F)C(C)(C)C)cc1`, the result was inactive.

A further test concerns NCI-H3122. Put plainly: Inhibition of ERK phosphorylation in human NCI-H3122 cells at 0.3 to 3 uM and incubated for 24 hrs by Western blot analysis. It is filed as cell-based. Particulars: dose 0.3-3 µM. The gist of the method: as §1
Consider `Cc1ncsc1-c1ccc([C@H](C)NC(=O)[C@H]2C[C@H](O)CN2C(=O)[C@@H](NC(=O)CCCCCCCCCCN(C)CCCONC(=O)c2ccc(F)c(F)c2Nc2ccc(I)cc2F)C(C)(C)C)cc1`, for which the inhibition entry is “inactive”.

The test system of a further test is HT-29. Nature of the test: Inhibition of ERK phosphorylation in human HT-29 cells at 0.3 to 3 uM incubated for 24 hrs by Western blot analysis. The following applies: dose 0.3-3 µM. It is filed as cell-based.
For the molecule `Cc1ncsc1-c1ccc([C@H](C)NC(=O)[C@H]2C[C@H](O)CN2C(=O)[C@@H](NC(=O)CCCCCCCCCCN(C)CCCONC(=O)c2ccc(F)c(F)c2Nc2ccc(I)cc2F)C(C)(C)C)cc1`, the inhibition result is “inactive”.

The values are drawn from ChEMBL document CHEMBL4706631, “Potent and Selective Mitogen-Activated Protein Kinase Kinase 1/2 (MEK1/2) Heterobifunctional Small-molecule Degraders” (J Med Chem, 2020).
